Data on 13 molecules can be found in ChEMBL document CHEMBL1156387, “Novel esters of glaucarubolone as inducers of terminal differentiation of promyelocytic HL-60 cells and inhibitors of 7,12-dimethylbenz[a]anthracene-induced preneoplastic lesion formation in mouse mammary organ culture” (J Nat Prod, 2001).

Series [1] has as its system HL-60. Nature of the series: Selectivity index, ratio of cytotoxic IC50 to antiproliferative IC50 for human HL60 cells. The format is functional. The method, boiled down: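 Index = cytotoxic IC50 (trypan blue, 4-day HL-60 exposure) divided by antiproliferative IC50 ([3H]thymidine incorporation), each from dose–response with at least five points.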
Series [2] is described as follows: Inhibition of DMBA-induced preneoplastic lesion formation in a BALB/c mouse mammary organ culture at 2 uM pretreated for 10 days before DMBA-challenge measured after 14 days. The series is classed as functional. The following applies: Mammary gland. An outline of the steps: (§1)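 Female BALB/c mice, 4 weeks old, primed 9 days with estradiol 1 μg plus progesterone 1 mg. Thoracic glands were cultured 10 days with insulin, prolactin, aldosterone and hydrocortisone plus test agent at 2 μM. DMBA 2 μg/mL was given for 24 h on day 3. Regression followed for 14 days in insulin alone. Glands were formalin-fixed and alum carmine-stained. Lesion incidence gave % inhibition versus DMBA control. Toxicity was scored as duct dilation or amorphous disintegration.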

Series [3] is described as follows: Toxicity in BALB/c mouse mammary organ culture assessed as morphological changes in mammary gland at 2 uM after 10 days. The following applies: ex_vivo, 240 h. The format is tissue-based. The method, boiled down: as §1
Series [4] deals with HL-60. Nature of the series: Antiproliferative activity against human HL60 cells assessed as inhibition of [3H]thymidine incorporation after 4 days by liquid scintillation counter. The series is classed as functional, cell-based. The method, boiled down:
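HL-60 cells in log phase diluted to 10^5 cells/mL, preincubated 18 h, then exposed to samples in DMSO (final 0.1% v/v; DMSO-only controls) for 4 days. Cells then pulsed with [3H]thymidine (0.5 μCi/mL, 65 Ci/mmol) for 18 h at 37 °C, 5% CO2, harvested onto glass fiber filters, scintillation counted; incorporation per 10^6 cells as % of DMSO control. IC50 from 5–7 concentrations in duplicate.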

The test system of series [5] is HL-60. The experiment in a line: Induction of cell differentiation in human HL60 cells assessed as superoxide anion production after 4 days by NBT reduction assay. The series is classed as functional, cell-based. The following applies: HL-60, 96 h. The method, boiled down: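 Cells diluted to 10^5/mL and recovered overnight were exposed 4 days to samples (0.1% v/v DMSO final). Cell suspension (10^6 cells) was mixed 1:1 with NBT 2 mg/mL plus TPA 1 μg/mL in PBS and held 1 h at 37 °C. Formazan-positive cells were counted microscopically among >200 cells. EC50 from 5–7 concentrations in duplicate; 1α,25-dihydroxyvitamin D3 served as reference.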

In series [6] the test system is HL-60. The experiment in a line: Cytotoxicity against human HL60 cells assessed as loss of membrane integrity after 4 days by trypan blue exclusion assay. The format is functional, cell-based. The following applies: HL-60, 96 h. The method, boiled down: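 After 18 h recovery at 10^5 cells/mL, HL-60 cells were treated 4 days with samples (final DMSO 0.1% v/v). Cells were mixed 1:4 with trypan blue (0.2% w/v in PBS), held at least 5 min at room temperature and counted by hemocytometer. Viability was taken from duplicate samples; IC50 from 5–7 concentrations in duplicate.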

Bounds are passed on as bounds.

For the molecule `CC[C@](O)(CC(=O)O[C@H]1C(=O)O[C@@H]2C[C@H]3C(C)=CC(=O)[C@@H](O)[C@]3(C)[C@H]3[C@]4(O)OC[C@]32[C@@H]1[C@@H](C)[C@H]4O)C(C)C`, the “Ratio IC50” value in the series with HL-60 [1] came to 1.5. In addition, the inhibition at 2 µM in series [2] stood at 44%. In series [3], the Activity entry is given as “Non-toxic”. In addition, the IC50 with HL-60 [4] stood at 9 nM; in the series on HL-60 [6] it was 13 nM. In the series with HL-60 [5], the EC50 stood at 19 nM.

Consider `CCC(CC)(CO)C(=O)O[C@H]1C(=O)O[C@@H]2C[C@H]3C(C)=CC(=O)[C@@H](O)[C@]3(C)[C@H]3[C@]4(O)OC[C@]32[C@@H]1[C@@H](C)[C@H]4O`, for which the “Ratio IC50” value in the series on HL-60 [1] is given as 6.5. In addition, the inhibition at 2 µM in series [2] was 70%. Besides, in series [3], the Activity result is “Non-toxic”. The IC50 in the series with HL-60 [4] turned out to be 150 nM; with HL-60 [6], 950 nM. Also, in the series with HL-60 [5], the half-maximal effective concentration (EC50) amounted to 500 nM.

With `CCCC(=O)O[C@H]1C(=O)O[C@@H]2C[C@H]3C(C)=CC(=O)[C@@H](O)[C@]3(C)[C@H]3[C@]4(O)OC[C@]32[C@@H]1[C@@H](C)[C@H]4O`, the inhibition at 2 µM in series [2] is 82%. For the same molecule, the Activity result in series [3] is recorded as “Non-toxic”. In addition, the IC50 with HL-60 [4] is > 3000 nM; in the series on HL-60 [6], 3000 nM. Further, the concentration for a half-maximal effect (EC50) in the series on HL-60 [5] was > 3000 nM.

For `CC1=CC(=O)[C@@H](O)[C@]2(C)[C@H]3[C@]4(O)OC[C@]35[C@H]([C@@H](C)[C@H]4O)[C@@H](OC(=O)CC3(O)CCC3)C(=O)O[C@@H]5C[C@@H]12`, the “Ratio IC50” value with HL-60 [1] is 1.1. Further, in series [2], the inhibition at 2 µM worked out at 33%. The Activity entry in series [3] is listed as “Non-toxic”. Also, the figures for the half-maximal inhibitory concentration (IC50) in the series on HL-60 [4] and with HL-60 [6] were 260 nM and 280 nM, respectively. Besides, the EC50 in the series with HL-60 [5] worked out at 140 nM.

Regarding `CC1=CC(=O)[C@@H](O)[C@]2(C)[C@H]3[C@]4(O)OC[C@]35[C@H]([C@@H](C)[C@H]4O)[C@@H](OC(=O)CC(C(C)C)C(C)C)C(=O)O[C@@H]5C[C@@H]12`, the “Ratio IC50” value in the series with HL-60 [1] is reported as 2. Further, in series [2], the inhibition at 2 µM was 40%. In series [3], the Activity result is “Non-toxic”. The half-maximal inhibitory concentration (IC50) with HL-60 [4] is 75 nM; in the series on HL-60 [6], 150 nM. For the same molecule, the EC50 in the series with HL-60 [5] was determined as 55 nM.

`CC1=CC(=O)[C@@H](O)[C@]2(C)[C@H]3C4(O)OC[C@@]35[C@@H](C[C@@H]12)OC(=O)C[C@H]5[C@@H](C)[C@H]4O` (single isomer, unassigned) [CHAPARRINONE]: in the series on HL-60 [1], the “Ratio IC50” value worked out at 4.3. Moreover, the inhibition at 2 µM in series [2] amounted to 25%. Moreover, the Activity entry in series [3] is reported as “Non-toxic”. Also, the figures for the concentration for half-maximal inhibition (IC50) in the series with HL-60 [4] and in the series with HL-60 [6] were 1200 nM and 5000 nM, respectively. In the series on HL-60 [5], the EC50 was 2400 nM.

On to `COC(=O)[C@@]12OC[C@]34[C@H]([C@@H](O)[C@@H]1O)[C@@]1(C)CC(=O)C(O)=C(C)[C@@H]1C[C@H]3OC(=O)[C@H](OC(=O)/C=C(\C)C(C)C)[C@@H]24` [BRUCEANTIN], for which, in the series on HL-60 [1], the “Ratio IC50” value was 1. In series [2], the inhibition at 2 µM turned out to be 70%. The Activity result in series [3] was “Non-toxic”. Also, the IC50 with HL-60 [4] and with HL-60 [6] was 40 nM each time. For the same molecule, in the series with HL-60 [5], the concentration for a half-maximal effect (EC50) was found to be 20 nM.

For `COC(=O)[C@@]12OC[C@]34[C@H]([C@@H](O)[C@@H]1O)[C@@]1(C)CC(=O)C(O)=C(C)[C@@H]1C[C@H]3OC(=O)[C@H](OC(=O)C=C(C)C)[C@@H]24` [BRUSATOL], in series [3], the Activity result is on record as “Non-toxic”.

As to `COC(=O)[C@]12OC[C@]34[C@H]([C@@H](O)[C@@H]1O)[C@@]1(C)CC(=O)C(O)=C(C)[C@@H]1C[C@H]3OC(=O)[C@H](OC(=O)C=C(C)C)[C@@H]24` [BRUSATOL], the “Ratio IC50” value in the series on HL-60 [1] is on record as 2.5. In series [2], the inhibition at 2 µM was 70%. For the same molecule, the IC50 in the series with HL-60 [4] turned out to be 70 nM; in the series with HL-60 [6] it was 170 nM. Also, the EC50 in the series on HL-60 [5] was found to be 70 nM.

For `CC[C@](C)(OC(C)=O)C(=O)O[C@H]1C(=O)O[C@@H]2C[C@H]3C(C)=CC(=O)[C@@H](O)[C@]3(C)[C@H]3[C@@H](O)[C@H](O)[C@@]4(C)OC[C@]32[C@@H]14` [QUASSIMARIN], the “Ratio IC50” value in the series with HL-60 [1] was determined as 2.2. The IC50 turned out to be 60 nM in the series on HL-60 [4] and 130 nM in the series on HL-60 [6]. Besides, the EC50 with HL-60 [5] amounted to 90 nM.

Take `CC1=CC(=O)[C@@H](O)[C@@]2(C)[C@H]1CC[C@@]13CO[C@]4(C)[C@@H]1C(=O)O[C@H]4[C@H](O)[C@@H]32` [SAMADERIN B]: the “Ratio IC50” value with HL-60 [1] is >6. Besides, the inhibition at 2 µM in series [2] was found to be 0%. Moreover, the Activity entry in series [3] was “Non-toxic”. The results for the IC50 with HL-60 [4] and in the series with HL-60 [6] were 400 nM and > 2000 nM, respectively. Also, in the series on HL-60 [5], the EC50 was determined as 1000 nM.

On to `CC1=CC(=O)[C@@H](O)[C@]2(C)[C@H]3[C@]4(O)OC[C@]35[C@H]([C@@H](C)[C@H]4O)[C@@H](OC(=O)CC(C)(C)O)C(=O)O[C@@H]5C[C@@H]12` [SOULARUBINONE], for which the “Ratio IC50” value in the series on HL-60 [1] is 4.2. Further, the concentration for half-maximal inhibition (IC50) was 100 nM in the series on HL-60 [4] and 400 nM in the series with HL-60 [6]. Further, the 50% effective concentration (EC50) in the series with HL-60 [5] came out at 200 nM.

Consider `CC1=CC(=O)[C@@H](O)[C@]2(C)[C@H]3[C@@H](O)[C@H](O)[C@@]4(C)OC[C@@]35[C@@H](C[C@@H]12)OC(=O)[C@H](O)[C@@H]45` [YADANZIOLIDE C], for which the “Ratio IC50” value in the series on HL-60 [1] is recorded as >6.7. For the same molecule, the 50% inhibitory concentration (IC50) is 1500 nM with HL-60 [4] and > 10000 nM in the series with HL-60 [6]. In addition, the EC50 in the series with HL-60 [5] is 10000 nM.
